Source: ChEMBL document CHEMBL4184236, “Design, synthesis and biological evaluation of matrine derivatives as potential anticancer agents” (Bioorg Med Chem Lett, 2018)

Assays:
[1] = system: CNE-2; experiment: Induction of apoptosis in human CNE2 cells assessed as late apoptotic cells level at 5 uM incubated for 24 hrs by Annexin V-FITC/PI dual staining based flow cytometry (reference value: 1.37%); format: functional
Summary of the method: (§1)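 CNE2 and SMMC-7721 cells were treated for 24 h at 0, 5, 10 or 30 µM, or at 0, 10, 20 or 50 µM depending on compound. Cells were stained with Annexin V-FITC/propidium iodide and quantified by flow cytometry. Apoptotic cells were counted as AV+/PI− (lower right) plus AV+/PI+ (upper right) quadrants.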

[2] = system: CNE-2; experiment: Induction of apoptosis in human CNE2 cells assessed as necrotic cells level at 5 uM incubated for 24 hrs by Annexin V-FITC/PI dual staining based flow cytometry (reference value: 3.43%); format: functional; summary of the method: as §1
[3] = system: CNE-2; experiment: Induction of apoptosis in human CNE2 cells assessed as viable cells level at 10 uM incubated for 24 hrs by Annexin V-FITC/PI dual staining based flow cytometry (reference value: 91.6%); format: functional; summary of the method: as §1
[4] = system: CNE-2; experiment: Induction of apoptosis in human CNE2 cells assessed as late apoptotic cells level at 10 uM incubated for 24 hrs by Annexin V-FITC/PI dual staining based flow cytometry (reference value: 1.37%); format: functional; summary of the method: as §1
[5] = system: CNE-2; experiment: Induction of apoptosis in human CNE2 cells assessed as necrotic cells level at 10 uM incubated for 24 hrs by Annexin V-FITC/PI dual staining based flow cytometry (reference value: 3.43%); format: functional; summary of the method: as §1
[6] = system: CNE-2; experiment: Induction of apoptosis in human CNE2 cells assessed as viable cells level at 30 uM incubated for 24 hrs by Annexin V-FITC/PI dual staining based flow cytometry (reference value: 91.6%); format: functional; summary of the method: as §1
[7] = system: CNE-2; experiment: Induction of apoptosis in human CNE2 cells assessed as early apoptotic cells level at 30 uM incubated for 24 hrs by Annexin V-FITC/PI dual staining based flow cytometry (reference value: 3.56%); format: functional; summary of the method: as §1
[8] = system: SMMC-7721; experiment: Induction of apoptosis in human SMMC7721 cells assessed as necrotic cells level at 5 uM incubated for 24 hrs by Annexin V-FITC/PI dual staining based flow cytometry (reference value: 2.47%); format: functional; summary of the method: as §1
[9] = system: SMMC-7721; experiment: Induction of apoptosis in human SMMC7721 cells assessed as late apoptotic cells level at 10 uM incubated for 24 hrs by Annexin V-FITC/PI dual staining based flow cytometry (reference value: 0.88%); format: functional; summary of the method: as §1
[10] = system: SMMC-7721; experiment: Induction of apoptosis in human SMMC7721 cells incubated for 24 hrs by Annexin V-FITC/PI dual staining based flow cytometry; format: functional, cell-based; summary of the method: as §1
[11] = system: CNE-2; experiment: Induction of cell cycle arrest in human CNE2 cells assessed as accumulation at subG1 phase at 5 uM incubated for 24 hrs by propidium iodide staining based flow cytometry (reference value: 0.55%); format: functional
[12] = system: CNE-2; experiment: Induction of cell cycle arrest in human CNE2 cells assessed as accumulation at S phase at 5 uM incubated for 24 hrs by propidium iodide staining based flow cytometry (reference value: 10.3%); format: functional
[13] = system: CNE-2; experiment: Induction of cell cycle arrest in human CNE2 cells assessed as accumulation at G0-G1 phase at 10 uM incubated for 24 hrs by propidium iodide staining based flow cytometry (reference value: 69.3%); format: functional
[14] = system: CNE-2; experiment: Induction of cell cycle arrest in human CNE2 cells assessed as accumulation at S phase at 10 uM incubated for 24 hrs by propidium iodide staining based flow cytometry (reference value: 10.3%); format: functional
[15] = system: CNE-2; experiment: Induction of cell cycle arrest in human CNE2 cells assessed as accumulation at S phase at 30 uM incubated for 24 hrs by propidium iodide staining based flow cytometry (reference value: 10.3%); format: functional
[16] = system: CNE-2; experiment: Induction of cell cycle arrest in human CNE2 cells assessed as accumulation at G2/M phase at 30 uM incubated for 24 hrs by propidium iodide staining based flow cytometry (reference value: 19.8%); format: functional
[17] = system: SMMC-7721; experiment: Induction of cell cycle arrest in human SMMC7721 cells assessed as accumulation at S phase at 5 uM incubated for 24 hrs by propidium iodide staining based flow cytometry (reference value: 17.2%); format: functional
[18] = system: SMMC-7721; experiment: Induction of cell cycle arrest in human SMMC7721 cells assessed as accumulation at G0-G1 phase at 10 uM incubated for 24 hrs by propidium iodide staining based flow cytometry (reference value: 64.1%); format: functional
[19] = system: SMMC-7721; experiment: Induction of cell cycle arrest in human SMMC7721 cells assessed as accumulation at S phase at 10 uM incubated for 24 hrs by propidium iodide staining based flow cytometry (reference value: 17.2%); format: functional
[20] = system: SMMC-7721; experiment: Induction of cell cycle arrest in human SMMC7721 cells assessed as accumulation at G2/M phase at 10 uM incubated for 24 hrs by propidium iodide staining based flow cytometry (reference value: 18.4%); format: functional
[21] = system: SMMC-7721; experiment: Induction of cell cycle arrest in human SMMC7721 cells assessed as accumulation at G0-G1 phase at 30 uM incubated for 24 hrs by propidium iodide staining based flow cytometry (reference value: 64.1%); format: functional
[22] = system: SMMC-7721; experiment: Induction of cell cycle arrest in human SMMC7721 cells assessed as accumulation at G2/M phase at 30 uM incubated for 24 hrs by propidium iodide staining based flow cytometry (reference value: 18.4%); format: functional
[23] = system: SMMC-7721; experiment: Induction of cell cycle arrest in human SMMC7721 cells assessed as accumulation at G2/M phase incubated for 24 hrs by propidium iodide staining based flow cytometry; format: functional
[24] = system: CNE-2; experiment: Induction of cell cycle arrest in human CNE2 cells assessed as accumulation at G2/M phase incubated for 24 hrs by propidium iodide staining based flow cytometry; format: functional

Work on `COc1cc(Cn2cccc2/C=C2\CC[C@@H]3[C@H]4CCCN5CCC[C@@H](CN3C2=O)[C@@H]45)cc(OC)c1` yielded an Activity [1] of 3.17%, an Activity [2] of 2.58% and an Activity [3] of 60.7%. It also gave an Activity [4] of 8.94%, an Activity [5] of 5.22% and an Activity [6] of 43%. For the same compound, the Activity [7] was 34.6%, the Activity [8] was 4.04% and the Activity [9] was 18.5%. The Activity [10] was “Dose-dependent effect”, the Activity [11] was 5.06% and the Activity [12] was 11%. It also gave an Activity [13] of 3.93%, an Activity [14] of 2.43% and an Activity [15] of 4.8%. For the same compound, the Activity [16] was 81.1%, the Activity [17] was 7.92% and the Activity [18] was 5.61%. For the same compound, the Activity [19] was 8.92%, the Activity [20] was 78.9% and the Activity [21] was 8.58%. The Activity [22] was 79.1%, the Activity [23] was “Dose-dependent effect” and the Activity [24] was “Dose-dependent effect”.
